dFosB activator = activators of delta FosB homodimer, primary screen, biochemical, fluorescence polarization, TAMRA-CDK5 oligo, single point. activation, % at 25 µM. purified delta FosB; percent of positive-control signal above neutral wells. 340,000 tested, 0.99% active;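 active = mean activation above about 17%, with every replicate also reaching it, limit read from the data, passing the limit was not always enough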
Target sequence (P13346 whole entry, looked up): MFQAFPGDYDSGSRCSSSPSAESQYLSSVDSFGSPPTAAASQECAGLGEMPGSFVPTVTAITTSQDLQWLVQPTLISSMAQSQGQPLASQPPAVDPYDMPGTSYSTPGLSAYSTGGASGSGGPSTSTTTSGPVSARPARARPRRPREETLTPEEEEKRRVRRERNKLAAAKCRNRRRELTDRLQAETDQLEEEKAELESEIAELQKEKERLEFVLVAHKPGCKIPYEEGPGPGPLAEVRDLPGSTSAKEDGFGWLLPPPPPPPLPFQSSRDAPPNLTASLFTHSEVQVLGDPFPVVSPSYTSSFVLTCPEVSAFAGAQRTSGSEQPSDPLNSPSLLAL
CDK5 p35 inh = inhibitors of human CDK5/p35 kinase, primary screen, biochemical, single concentration | Cyclin-dependent kinase 5 (Homo sapiens) + Cyclin-dependent kinase 5 activator 1 (Homo … | Recombinant CDK5/p35, ADP-Glo luminescence, 60 min | inhibition, % at 10 µM | 330,000 tested, 0.01% active | AID 488839, 2010;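 active = highest replicate inhibition of at least 50% and at least 75% of replicates reaching 50%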;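 also: plate controls were DMSO neutral control for no effect and GW8510 at 10 µM for full effect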
HIV Env fusion = inhibitors of HIV-1 Env-driven cell-cell fusion, primary screen, HeLa-JRFL effector, CEM21 target cells, luciferase | AID 651610, 2012 | 360,000 tested, 1.1% active | inhibition, % at 12.3 µM;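 active = mean replicate inhibition score of at least 50 and every replicate individually at or above 50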;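 also: 0% = plate neutral controls and 100% = maraviroc near 300 nM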
GSIS activator = GLuc luminescence reporter in INS-1E cells, primary screen for activators of glucose-dependent secretion of insulin. 370,000 tested, 0.61% active. AID 743287, 2014. activation, % at 16.6 µM. INS-1E GLuc reporter insulin secretion, 2-3 h;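 active = lowest replicate activation of at least 40%, so every replicate reaches that level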;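 also: 0% = median of neutral control wells and 100% = median of IBMX positive control wells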
PAX8 reporter = inhibitors of PAX8-driven TPO luciferase reporter, primary screen, RMG-I cells, single concentration. SteadyGlo, 24 h. inhibition, % at 12.6 µM. 360,000 tested, 1.2% active;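 active = mean replicate inhibition at least 60% with every replicate also reaching 60%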;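 also: luciferase light reporting Pax8 driven TPO promoter activity; plate controls were median of neutral control wells for no effect and mitoxantrone controls for full effect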
Cneo AK release = Cryptococcus neoformans cell lysis inducers, primary screen, AK release luminescence, single concentration. C. neoformans lysis, adenylate kinase release luminescence, 4 h; normalised: neutral wells 0, clomiphene wells 100. lysis activity, % at 15 µM. 360,000 tested, 0.2% active. AID 651654, 2012;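 active = mean lysis activity across replicates of at least 80%, whatever share of replicates individually reach that level; inactive = mean lysis activity below 80%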
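Assay system: Cryptococcus neoformans yeast cells / Dosing: single-point compound dose / Timing: 4 h at 37 °C static, read 1 h later / Measured by: luminescence of released adenylate kinase using an AK detection reagent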
The depositor's hits bear a star; i = inactive; ? = inconclusive; . = not tested or not shown; ! = not active in a repeat; [ ] = remark or other dose. Shown are actives, neighbours in structure and some others; about 2.9% of the full set was active somewhere.

SMILES	dFosB activator	CDK5 p35 inh	HIV Env fusion	GSIS activator	PAX8 reporter	Cneo AK release
CCCCc1c(-c2ccccc2OC)ncn1Cc1ccccc1F	.	.	0.0	.	24.3	.
CCCN1C[C@@H](C)[C@@H](OC)CN(C)C(=O)c2ccc(NC(=O)Nc3cccc(OC)c3)cc2OC[C@@H]1C	.	.	6.1[16.7 µM]	-4.8	.	-4.9
Cc1cc(NC(=O)COC(=O)c2ccccc2Cl)no1	9.0	0.2	-3.0	3.2	-10.5	3.4
CC(C)CCN(C(=O)c1csnn1)C(C(=O)NC1CCCCC1)c1ccc(F)cc1 (configuration not stated)	-10.2	0.1	58.9*	-22.2	10.2	-0.2
COc1ccc(-c2csc3ncnc(Cl)c23)cc1	2.0	-1.2	19.6	-3.7	-16.1	0.8
CNC(=O)C[C@H]1CC[C@H]2[C@@H](COC[C@H](O)CN2Cc2ccc(C(F)(F)F)cc2)O1	.	.	.	4.0	.	2.5
CN(C)c1ncnc2c1ccn2C1OC(CO)C(O)C1O (configuration not stated)	-2.8	1.1	76.7*	-4.6	?	7.4
COc1ccc(-c2ccc3n(c2=O)C[C@H]2[C@H](CO)[C@@H](C(=O)N(C)C)N(CC4CCCC4)[C@@H]32)cc1	.	.	-3.3[16.7 µM]	-6.6	?	1.6
C[C@@H]1CN([C@@H](C)CO)C(=O)c2cc(NC(=O)Nc3ccc4c(c3)OCO4)ccc2O[C@@H]1CN(C)Cc1ccc(C(=O)O)cc1	.	.	.	28.7	.	-10.2
CC(C)c1ccc(N(C(=O)c2csnn2)C(C(=O)NC2CCCC2)c2ccncc2)cc1 (configuration not stated)	-15.2	1.2	76.6*	-3.2	-2.8	-2.0
Cc1cccc(C)c1NS(=O)(=O)c1ccc(-c2cnc(C3CC3)o2)cc1	-14.1	0.7	15.4	-5.6	92.3*	0.5
CCOC(=O)c1c(-c2ccc(-c3ccccc3)cc2)csc1NC(=O)CNCCN(C)C	-37.7	3.3	14.8	180.1*	4.4	85.1*
C[C@@H]1CN([C@@H](C)CO)S(=O)(=O)c2ccc(C3=CCCC3)cc2O[C@H]1CN(C)C(=O)c1ccncc1	.	.	-6.6[16.7 µM]	2.8	-26.9	-2.9
C[C@H](NC(=O)C[C@@H]1C[C@@H]2c3cc(NC(=O)Nc4ccc(C(F)(F)F)cc4)ccc3O[C@@H]2[C@@H](CO)O1)c1ccccc1	.	.	81.4*[16.7 µM]	-8.0	107.1*	0.5
O=[N+]([O-])c1ccc(O)c(/C=N/Nc2ccccn2)c1	1.6	-0.1	-27.1	12.8	71.4*	-3.0
Cc1ccc(-c2ccccc2[C@@H]2C[C@H]3CN(C)C(=O)[C@]34CCCN24)o1	-0.4	0.6	12.9	-17.6	-6.8	0.6
CCOC(=O)c1ccccc1NC(=O)Cn1c(=O)n(Cc2ccccc2)c(=O)c2c(C)c(C)sc21	-20.7	-0.4	58.4*	-31.0	-8.0	.
CC1=CC(=O)C2=C(C)CC[C@@H]3[C@H](OC(=O)[C@H]3C)[C@@H]12	-2.1	-0.5	67.6*	-5.9	-10.0	-2.3
C/C(=N/NC(=O)c1ccc(Br)o1)c1ccncc1	-5.6	0.5	-7.4	66.7*	-16.1	-0.5
C[C@@H]1CCCCO[C@H](CN(C)Cc2ccncc2)[C@H](C)CN([C@@H](C)CO)C(=O)c2cc(N(C)C)ccc2O1	.	.	2.9[16.7 µM]	1.9	-8.5	1.5
C[C@H]1CCCCO[C@H](CN(C)S(=O)(=O)c2ccc(F)cc2)[C@@H](C)CN([C@@H](C)CO)C(=O)c2cc(NS(=O)(=O)c3ccc(Cl)cc3)ccc2O1	.	.	10.9[16.7 µM]	-13.1	89.0*	2.7
COc1cc(OC)c(OC)cc1CCC(C)NCCC(c1ccccc1)c1ccccc1 (configuration not stated)	7.6	4.0	80.5*	-15.4	30.2	-0.8
C[C@H]1CN([C@@H](C)CO)S(=O)(=O)c2ccc(C3=CCCCC3)cc2O[C@H]1CN(C)Cc1cccnc1	.	.	-2.7[16.7 µM]	3.5	.	-1.4
CC(=O)N(C)C[C@H]1Oc2ccc(N)cc2CC(=O)N(C)C[C@H]1C	.	.	.	10.2	.	.
C[C@@H]1CCCCO[C@H](CN(C)C(=O)Nc2ccc(C(F)(F)F)cc2)[C@@H](C)CN([C@@H](C)CO)C(=O)c2cc(NS(=O)(=O)c3ccc(F)cc3)ccc2O1	.	.	6.9[16.7 µM]	4.4	85.2*	-1.0
SMILES	dFosB activator	CDK5 p35 inh	HIV Env fusion	GSIS activator	PAX8 reporter	Cneo AK release
COc1ccccc1NC(=O)Cn1c(O)c(N=NC(=O)c2ccccc2O)c2ccccc21	69.9*	-1.8	14.8	-5.7	12.7	-1.2
O=C(NCCNC(=O)c1cc(OCC(F)(F)F)ccc1OCC(F)(F)F)Nc1cccc(C(F)(F)F)c1	-7.4	-1.4	84.1*	.	.	0.7
Cc1ccc(S(=O)(=O)NCCNC(=O)c2cc(OCC(F)(F)F)ccc2OCC(F)(F)F)cc1	-3.3	0.3	95.9*	.	21.6	-3.0
Nc1ccc2nc(-c3ccc(Cl)cc3)[nH]c2c1	-16.7	0.0	-67.8	.	79.6*	-1.2
COc1ccc(C#Cc2ccc3c(c2)O[C@@H](CN(C)C(C)=O)[C@@H](C)CN([C@H](C)CO)S3(=O)=O)cc1	.	.	15.0[16.7 µM]	-13.7	.	102.1*
COc1ccc(C(=O)C[n+]2cc(-c3ccc(OC)cc3)n3c2CCCC3)cc1	-6.5	-3.0	-19.9	-47.1	72.3*!	.
CN(C)Cc1ccccc1Sc1ccc2c(c1)CCCC2	.	.	1.4	54.3*	11.3	4.6
COCCN(CC(=O)NC1CCCCC1)C(=O)/C=C/C(=O)c1ccc(OC)cc1O	-2.5	-1.4	-184.4	49.1*	91.5*	.
COc1ccccc1CNC(=O)CCn1c(=O)oc2ccccc21	-1.5	-2.4	-16.4	8.3	5.5	2.2
CC(=O)c1cn(CC(=O)Nc2cccc(C)c2C)c2ccccc12	-7.1	-0.2	12.4	-4.6	18.0	1.4
C[C@@H]1CN([C@@H](C)CO)C(=O)c2cc(NS(=O)(=O)c3ccccc3)ccc2O[C@@H](C)CCCCO[C@@H]1CN(C)Cc1ccc(C(F)(F)F)cc1	.	.	-24.1[16.7 µM]	-13.1	106.2*	-6.9
COCCN(C(=O)COC(=O)c1ccc2c(c1)OCCO2)c1c(N)n(Cc2ccccc2)c(=O)[nH]c1=O	-6.9	0.9	.	-4.0	-10.3	.
CC(C)(C)C(=O)Nc1cc2nn(-c3ccccc3)nc2cc1Cl	-14.5	2.8	i	.	73.7*	-1.3
CCN1/C(=C/c2sc(-c3ccccc3C)c[n+]2C)Sc2ccccc21	8.2	-2.3	15.1	0.3	98.1*	.
O=C(Nc1ccccc1)c1cn2ccccc2n1	-4.0	3.9	35.2	10.2	-16.7	-2.8
COc1ccc(NC(=O)Nc2ccc3c(c2)C(=O)N([C@@H](C)CO)C[C@@H](C)[C@H](CN(C)CC2CCCCC2)OCCCC[C@H](C)O3)cc1	.	.	9.7[16.7 µM]	8.8	-20.4	2.4

Screening results as filed in PubChem BioAssay.
